The record followed here is ChEMBL document CHEMBL5316288, “Synthetic Strategies for Improving Solubility: Optimization of Novel Pyrazolo[1,5-a]pyrimidine CFTR Activator That Ameliorates Dry Eye Disease” (J Med Chem, 2023).

Data set [1] is described as follows: Half life in New Zealand White Rabbit conjunctiva at 0.1 mg per eye, TOP and measured upto 72 hrs by LC-MS/MS analysis. It counts as ADME, tissue-based, Oryctolagus cuniculus. To be noted: in vivo, topical_or_ocular. Summed up:
(§1)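 Male New Zealand White rabbits each received a single topical eye drop of 0.1 mg/eye, formulated in 5% polyoxyl 35 castor oil in sodium phosphate buffer. Plasma, tear, cornea, conjunctiva and retina were sampled from one eye at 0.5, 1, 4, 8, 12, 24, 48 and 72 h. Levels were measured by LC-MS/MS in tear and tissue homogenates. Parameters came from non-compartmental analysis of composite means, n = 3.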

The nature of data set [2]: Solubility of compound in PBS at 7.5 at 0.5 mg/ml incubated for 90 mins by LC-MS/MS analysis. It counts as physicochemical. The conditions noted are these: PBS, pH 7.5. Summed up:
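Thermodynamic solubility: compound at 0.5 mg/mL in isotonic phosphate-buffered saline, pH 7.5, vortexed for 90 min. The solution was then filtered sequentially through 0.45, 1.2 and 5.0 μm filters. Concentration was measured by LC-MS/MS against a ≥6-point internal-standard calibration curve (weighted 1/x linear or quadratic) and back-calculated.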

The nature of data set [3]: AUClast in New Zealand White Rabbit conjunctiva at 0.1 mg per eye, TOP and measured upto 72 hrs by LC-MS/MS analysis. It counts as ADME, tissue-based, Oryctolagus cuniculus. To be noted: topical or ocular. Also on record: time < 72 hrs, dose 0.1 mg, route top. Summed up: as §1
Data set [4] in a line: AUC (0 to 24 hrs) in New Zealand White Rabbit cornea at 0.1 mg per eye, TOP and measured upto 72 hrs by LC-MS/MS analysis. It counts as ADME, tissue-based, Oryctolagus cuniculus. Also on record: dose 0.1 mg, time < 72 hrs, route top. The conditions noted are these: topical or ocular. The essentials:
as §1

The nature of data set [5]: AUClast in New Zealand White Rabbit eye tear at 0.1 mg per eye, TOP and measured upto 72 hrs by LC-MS/MS analysis. Format: ADME, tissue-based, Oryctolagus cuniculus, Secretion of lacrimal gland. Also on record: dose 0.1 mg, time < 72 hrs, route top. To be noted: in vivo, topical_or_ocular. The essentials: as §1
Data set [6] is described as follows: Cytotoxicity against human Corneal epithelial cells assessed as reduction in cell viability at 30 uM incubated for 48 hrs with medium changed every 12 hrs by MTS assay. Format: toxicity, cell-based. The essentials:
(§2)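 Immortalized human corneal or conjunctival epithelial cells were plated and, after 24 h, exposed to 30 μM compound for 48 h. DMSO served as control and 0.01% Triton X-100 as the lysis control. Medium and compound were renewed every 12 h. Viability was read by MTS, 1 h incubation, absorbance at 490 nm; n = 3.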
(Formazan colour is commonly taken as a measure of viable cells.)

Data set [7] is described as follows: AUC (0 to infinity) in New Zealand White Rabbit eye tear at 0.1 mg per eye, TOP and measured upto 72 hrs by LC-MS/MS analysis. On the set-up: time < 72 hrs, dose 0.1 mg, route top. The conditions noted are these: in vivo, topical_or_ocular. It counts as ADME, tissue-based, Oryctolagus cuniculus, Secretion of lacrimal gland. The essentials: as §1
Data set [8] in a line: AUC (0 to infinity) in New Zealand White Rabbit conjunctiva at 0.1 mg per eye, TOP and measured upto 72 hrs by LC-MS/MS analysis. It counts as ADME, tissue-based, Oryctolagus cuniculus. Also on record: time < 72 hrs, dose 0.1 mg, route top. To be noted: topical or ocular. Summed up:
as §1

The nature of data set [9]: AUC (0 to infinity) in New Zealand White Rabbit cornea at 0.1 mg per eye, TOP and measured upto 72 hrs by LC-MS/MS analysis. Format: ADME, tissue-based, Oryctolagus cuniculus. The conditions noted are these: topical or ocular. Also on record: time < 72 hrs, dose 0.1 mg, route top. The essentials:
as §1

Data set [10] is described as follows: Tmax in New Zealand White Rabbit cornea at 0.1 mg per eye, TOP and measured upto 72 hrs by LC-MS/MS analysis. The conditions noted are these: in vivo, topical_or_ocular. Format: ADME, tissue-based, Oryctolagus cuniculus. The essentials: as §1
Data set [11] in a line: Half life in New Zealand White Rabbit eye tear at 0.1 mg per eye, TOP and measured upto 72 hrs by LC-MS/MS analysis. Format: ADME, tissue-based, Oryctolagus cuniculus, Secretion of lacrimal gland. The conditions noted are these: in vivo, topical_or_ocular. Summed up:
as §1

Data set [12] can be described thus: AUC (0 to 24 hrs) in New Zealand White Rabbit eye tear at 0.1 mg per eye, TOP and measured upto 72 hrs by LC-MS/MS analysis. On the set-up: dose 0.1 mg, time < 72 hrs, route top. The conditions noted are these: in vivo, topical_or_ocular. It counts as ADME, tissue-based, Oryctolagus cuniculus, Secretion of lacrimal gland. Summed up: as §1
Data set [13] in a line: Half life in New Zealand White Rabbit cornea at 0.1 mg per eye, TOP and measured upto 72 hrs by LC-MS/MS analysis. Format: ADME, tissue-based, Oryctolagus cuniculus. To be noted: in vivo, topical_or_ocular. The essentials: as §1
Data set [14] in a line: Tlast in New Zealand White Rabbit conjunctiva at 0.1 mg per eye, TOP and measured upto 72 hrs by LC-MS/MS analysis. It counts as ADME, tissue-based, Oryctolagus cuniculus. To be noted: in vivo, topical_or_ocular. Summed up:
as §1

The nature of data set [15]: Tlast in New Zealand White Rabbit eye tear at 0.1 mg per eye, TOP and measured upto 72 hrs by LC-MS/MS analysis. It counts as ADME, tissue-based, Oryctolagus cuniculus, Secretion of lacrimal gland. To be noted: in vivo, topical_or_ocular. Summed up: as §1
The nature of data set [16]: AUC (0 to 24 hrs) in New Zealand White Rabbit conjunctiva at 0.1 mg per eye, TOP and measured upto 72 hrs by LC-MS/MS analysis. To be noted: topical or ocular. Also on record: dose 0.1 mg, time < 72 hrs, route top. Format: ADME, tissue-based, Oryctolagus cuniculus. The essentials: as §1
Data set [17] can be described thus: Cmax in New Zealand White Rabbit eye tear at 0.1 mg per eye, TOP and measured upto 72 hrs by LC-MS/MS analysis. The conditions noted are these: in vivo, topical_or_ocular. On the set-up: time < 72 hrs, dose 0.1 mg, route top. Format: ADME, tissue-based, Oryctolagus cuniculus, Secretion of lacrimal gland. The essentials:
as §1

A short description of data set [18]: Tlast in New Zealand White Rabbit cornea at 0.1 mg per eye, TOP and measured upto 72 hrs by LC-MS/MS analysis. Format: ADME, tissue-based, Oryctolagus cuniculus. The conditions noted are these: in vivo, topical_or_ocular. The essentials: as §1
Data set [19] can be described thus: Tmax in New Zealand White Rabbit conjunctiva at 0.1 mg per eye, TOP and measured upto 72 hrs by LC-MS/MS analysis. It counts as ADME, tissue-based, Oryctolagus cuniculus. The conditions noted are these: in vivo, topical_or_ocular. Summed up:
as §1

Data set [20] is described as follows: AUClast in New Zealand White Rabbit cornea at 0.1 mg per eye, TOP and measured upto 72 hrs by LC-MS/MS analysis. It counts as ADME, tissue-based, Oryctolagus cuniculus. On the set-up: dose 0.1 mg, time < 72 hrs, route top. To be noted: topical or ocular. The essentials:
as §1

Data set [21] is described as follows: Cmax in New Zealand White Rabbit conjunctiva at 0.1 mg per eye, TOP and measured upto 72 hrs by LC-MS/MS analysis. To be noted: topical or ocular. On the set-up: dose 0.1 mg, time < 72 hrs, route top. It counts as ADME, tissue-based, Oryctolagus cuniculus. The essentials:
as §1

Data set [22] can be described thus: Cytotoxicity against human Conjunctival epithelial cells assessed as reduction in cell viability at 30 uM incubated for 48 hrs with medium changed every 12 hrs by MTS assay. Format: toxicity, cell-based. The essentials:
as §2

The nature of data set [23]: Cmax in New Zealand White Rabbit cornea at 0.1 mg per eye, TOP and measured upto 72 hrs by LC-MS/MS analysis. To be noted: topical or ocular. Also on record: dose 0.1 mg, time < 72 hrs, route top. Format: ADME, tissue-based, Oryctolagus cuniculus. The essentials:
as §1

Values after ≈ are worked out from the molar mass of the structure shown.

Usually solubility (thermodynamic) stands for solubility found after equilibrating the solid with the medium. What is called AUC(0-t) is the area under the concentration-time curve up to a stated or last time point. A low value points to less exposure. As usually defined, the AUC is concentration integrated over time. For orientation: AUC(0-inf) means total exposure, with the tail of the curve extrapolated. Read a high AUC(0-inf) as high exposure. The term Tmax denotes the time at which the peak concentration occurs. What is called Cmax is the highest concentration seen after dosing. For `COc1ccc(-c2ccnc3cc(C(=O)N4CCN(C(=O)c5ccccc5)[C@@H](C)C4)nn23)cc1OC`, the t1/2 in data set [1] stood at 40.6 h; in [11] it was 29.8 h; in data set [13] it was 23.1 h. The same molecule returned a solubility (thermodynamic) at 1.5 h in data set [2] of 134 µM (≈ 65.3 µg/mL). Further, the AUC(0-t) at 72 h in data set [3] came out at 9820 ng·h/mL; in data set [4], 19400 ng·h/mL; in data set [16] it was 4730 ng·h/mL; in [20], 28300 ng·h/mL. Moreover, the AUClast in data set [5] is 16573 ng·h/mL. In addition, the Activity entry in data set [6] and in data set [22] was “Non-Toxic” each time. Moreover, the figures for the AUC in data set [7] and in data set [12] were 18750 ng·h/mL and 7952 ng·h/mL, respectively. The AUC(0-inf) in data set [8] was found to be 13700 ng·h/mL; in [9], 35800 ng·h/mL. Also, the Tmax in [10] and in data set [19] was 30 min throughout. Besides, the Tlast in data set [14], in data set [15] and in data set [18] was 72 h throughout. The Cmax was found to be 749 ng/mL in data set [17], 793 ng/mL in data set [21] and 7840 ng/mL in data set [23].
